Here are results for seven compounds from PMC12399195 (Acta Pharmaceutica Sinica. B, 2025).

In data set [1] the target is T1, Notum (Homo sapiens, UniProt Q6P988).
T1 sequence (Q6P988 20-496): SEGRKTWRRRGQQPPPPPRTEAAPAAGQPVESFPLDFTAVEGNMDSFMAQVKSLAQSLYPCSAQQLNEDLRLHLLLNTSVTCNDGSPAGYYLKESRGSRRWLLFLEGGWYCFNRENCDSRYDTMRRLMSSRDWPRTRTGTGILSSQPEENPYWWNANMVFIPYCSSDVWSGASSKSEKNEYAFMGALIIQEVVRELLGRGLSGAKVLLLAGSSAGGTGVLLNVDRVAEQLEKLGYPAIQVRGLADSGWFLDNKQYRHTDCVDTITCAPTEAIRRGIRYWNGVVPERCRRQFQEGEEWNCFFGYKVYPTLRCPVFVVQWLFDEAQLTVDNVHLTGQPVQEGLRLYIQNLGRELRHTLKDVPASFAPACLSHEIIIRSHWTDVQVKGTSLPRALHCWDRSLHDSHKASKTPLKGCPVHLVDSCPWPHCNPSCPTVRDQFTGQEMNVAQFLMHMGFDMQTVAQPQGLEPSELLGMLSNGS
The data set is described as follows: Notum inhibition assay, DO as fluorogenic substrate. Format: biochemical.

Data set [2] addresses T1, Notum. Briefly: Notum inhibition assay, OPTS as substrate. The class given is biochemical.
In data set [3] the test system is healthy mice. Briefly: Toxicity test in healthy mice. Format: in vivo, C57BL/6J mice. To be noted: 200 mg/kg oral.
Data set [4] has as its system MC3T3-E1 cells. Briefly: Cell viability. Format: cell-based. As to conditions: for cytotoxicity towards MC3T3-E1 cells: 0–20 μmol/L, 96 h.
The test system of data set [5] is MC3T3-E1 cells. The data set is described as follows: ALP staining, osteoblast differentiation in DXMS-challenged MC3T3-E1 cells. As to conditions: 7 days. Format: cell-based. An outline of the steps:
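MC3T3-E1 cells were kept in DMEM with 10% FBS and 1% penicillin–streptomycin at 37 °C under 5% CO₂. Cells were seeded at 2×10^3 cells/well and grown 24 h, then switched to inducible medium. DXMS and test compound were added together for seven days, with medium changed every two days. Cells were fixed 15 min in 4% paraformaldehyde at room temperature, PBS-washed, BCIP/NBT ALP-stained, imaged and quantified.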

The subject of data set [6] is CYPs. To be noted: phase I metabolic systems, GSH trapping.
Data set [7] deals with T2, F268G Notum (Homo sapiens, UniProt Q6P988, F268G).
T2 sequence (Q6P988 20-496 F268G): T1 sequence (Q6P988 20-496) with F249G
Briefly: Inhibition of DO hydrolysis in F268G Notum mutant. The class given is biochemical.

Data set [8] relates to MC3T3-E1 cells. Briefly: Alizarin red S staining, calcification in DXMS-challenged MC3T3-E1 cells. Format: cell-based. As to conditions: DXMS-challenged (200 μmol/L) MC3T3-E1 cells, 21 days.
Data set [9] concerns Wnt/β-catenin signaling. The class given is cell-based. To be noted: DXMS-challenged MC3T3-E1 cells, 7 days.
Data set [10] is described as follows: Tissue distribution in mice after gavage. The class given is in vivo, C57BL/6J mice. An outline of the steps: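 Twenty male C57BL/6J mice (6 weeks, 18–20 g) were randomised into four groups: control, 1 h, 2 h and 3 h. Test compound in 0.5% CMC-Na was given once by gavage. Mice were anaesthetised at 0, 1, 2 or 3 h, and blood and organs including femur were removed. Samples were centrifuged at 20,000 × g, 4 °C, 30 min, and compound concentration was determined by LC–MS/MS.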

The test system of data set [11] is DXMS-induced osteoporotic mice. The data set is described as follows: In vivo anti-osteoporosis test in DXMS-induced osteoporotic mice. Set-up: species or system C57BL/6J mice. As to conditions: for effect on weight loss induced by DXMS: five weeks. An outline of the steps:
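Male C57BL/6J mice (6 weeks) were held SPF at 25 ± 2 °C, 50 ± 10% humidity and 12 h/12 h light/dark, with 7 days acclimatisation. They were randomised into five groups. DXMS was given i.p. at 2.5 mg/kg, five times weekly for five weeks. Test compound was dosed orally daily; PTH1–34 was given i.p. After five weeks, serum, femurs and tibias were collected. Serum ALP, OT/BGT, OPG and Col-1A1 were measured by ELISA kits. Data are mean ± SD.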

For data set [12] the following is noted: cited from earlier work.
Setting [13] is: IC50 (DO as probe), Notum-catalyzed DO hydrolysis.
Setting [14] is: 5-MP 20 and 40 mg/kg oral daily, PTH 100 μg/kg/day i.p.
Setting [15] is: distal and mid-femur, vs DXMS-challenged mice.
The mark [16] stands for this setting: distal femur, DXMS-challenged mice.

As a reminder, the IC50 is the midpoint of a concentration-inhibition curve. Read a high IC50 as weaker potency. In general, Ki refers to a dissociation constant, usually derived from enzyme kinetics or from competition with a known ligand. Higher therefore signals lower affinity.

Substitutions are numbered along the chain they refer to.

As for `O=c1ccc2ccc3occc3c2o1` [Isopsoralen], the 50% inhibitory concentration (IC50) in data set [1] (setting [13]) was found to be 72.7 ± 5.03 nM. In data set [2], this compound returned an IC50 of 71.9 ± 11 nM. Further, in [3] (14 consecutive days, mice), the body weight result was “significantly decreased”; the death of mice result was “the mice began to die”; the “organ injury (H&E, pathological examination)” value is recorded as “varying degrees of organ injury”. Also, in [3] (14 days, vs control), the “organ coefficients of the heart, liver and kidney” value is listed as “remarkably elevated”; the “serum levels of AST and ALT” value was “elevated”; the “serum levels of CK, UREA and TG” value is “decrease”. Also, the “cytotoxicity towards MC3T3-E1 cells” value in data set [4] is recorded as “weak cytotoxicity”. Also, in [5], the “effect on ALP levels (osteoblast differentiation)” value is given as “relatively weak”. Also, in data set [6], the “formation of reactive intermediates” value was “metabolically bioactivated by CYPs to generate reactive intermediates”.

As to `C[C@@H]1C[C@H]2[C@@H]3CCC4=CC(=O)C=C[C@]4(C)[C@@]3(F)[C@@H](O)C[C@]2(C)[C@@]1(O)C(=O)CO` [DXMS, dexamethasone, reference compound], in data set [4] (200 μmol/L), the cells diminished result is recorded as “approximately 50%”.

As for `O=c1oc2cc(O)ccc2c2oc3cc(O)ccc3c12` [Coumestrol], the IC50 in data set [1] amounted to 12800 ± 2440 nM.

On to `COc1c2ccoc2cc2oc(=O)ccc12` [5-MP, 5-methoxypsoralen], for which affinity in data set [1] was put at a Ki of 23.5 nM. In data set [1] (setting [13]), this compound showed an IC50 of 18.7 ± 2.08 nM. Further, the inhibition manner entry in [1] (inhibition kinetics, DO hydrolysis) is given as “competitive”. In [2], this compound gave an IC50 of 11.2 ± 0.6 nM and a Ki of 15.1 nM. Also, the inhibition manner entry in data set [2] (inhibition kinetics, OPTS hydrolysis) is reported as “competitive”. In [7], this compound yielded an IC50 of 1210 nM. Further, in [3] (14 consecutive days, mice), the “organ injury (H&E, pathological examination)” value is recorded as “no organ injury was observed” and the overall mortality rate turned out to be 0%. For the same compound, in data set [3] (14 days, vs control), the “serological indicators of organ injury (ALT, AST, CK, CREA)” value is given as “no significant difference”; the “serum levels of TC and TG” value is on record as “decreased”; the spleen coefficient result is recorded as “slight decline”. The organ coefficient entry in data set [3] (14 days, vs control, except spleen) was “no significant difference”. Moreover, the “cytotoxicity towards MC3T3-E1 cells” value in data set [4] is listed as “weak cytotoxicity”. Further, in [5], the “effect on ALP levels (osteoblast differentiation)” value is recorded as “dose-dependently mitigate the reduced ALP levels”. Besides, the “effect on intracellular calcification (ARS staining)” value in [8] was “significantly reversed the intracellular calcium loss”. For the same compound, the “mRNA levels of Notum, GSK3β, β-catenin, OPN and RUNX2” value in data set [9] is “significantly reversed the abnormal mRNA levels”. Moreover, in [10] (male, C57BL/6J, mouse, femur, po, 40 mg/kg), the concentration at 2 h amounted to 8.3 nM. Besides, the concentration at 3 h in [10] (male, C57BL/6J, mouse, plasma, po, 40 mg/kg) came to 44.6 nM. In addition, the tissue distribution result in data set [10] (single oral dose 40 mg/kg, mice) was “high exposure in the plasma and the liver”. For the same compound, the “effect on weight loss induced by DXMS” value in data set [11] (setting [14]) is “neither PTH (positive control for osteoporosis) nor 5-MP (20 and 40 mg/kg) could significantly reverse the weight loss”. The “serum levels of osteogenic markers (ALP, OT/BGT, OPG, Col-1A1)” value in data set [11] (5-MP 20 and 40 mg/kg oral daily, PTH 100 μg/kg/day i.p., vs DXMS) is listed as “substantially increased”. In [11] (setting [15]), the “bone volume fraction (BV/TV) and bone mineral density (BMD)” value is “significantly enhanced”; the “trabecular and cortical bone thickness (micro-CT)” value is listed as “significantly improved”. Also, in [11] (setting [16]), the “immunofluorescence signals of Notum in cortical bone tissues” value was “significantly decreased” and the “immunofluorescence signals of Notum in marrow cavity” value was “hardly decrease”. Moreover, in data set [11] (tibia, vs DXMS-challenged group), the “new bone formation (double labeling)” value is listed as “active new bone formation”. Moreover, the “half-life (t1/2)” value in data set [12] is recorded as 4.21 h. Also, in [6], the “formation of reactive intermediates” value is reported as “did not detect reactive intermediates”.

On to “PTH: parathyroid hormone 1–34, positive drug for treating osteoporosis (SVSEIQLMHNLGKHLNSMERVEWLRKKLQDVHNF; Parathyroid hormone; UniProt P01270 32-65, looked up, fragment) [reference compound]”, for which the “effect on weight loss induced by DXMS” value in data set [11] (setting [14]) is “neither PTH (positive control for osteoporosis) nor 5-MP (20 and 40 mg/kg) could significantly reverse the weight loss”.

As for `O=c1ccc2cc3ccoc3cc2o1` [Psoralen], it took 108 ± 10.4 nM to reach half-maximal inhibition in data set [1] (setting [13]) (IC50). Besides, in data set [2], the IC50 came to 99.9 ± 10.8 nM. Also, in data set [3] (14 consecutive days, mice), the body weight entry was “decreased significantly”; the death of mice entry is “no death was observed”; the “organ injury (H&E, pathological examination)” value is given as “varying degrees of organ injury”. Moreover, in [3] (14 days, vs control), the “organ coefficients of the heart, liver and kidney” value is listed as “remarkably elevated”; the “serum levels of ALP, CREA, UREA and TG” value is “elevate”; the “serum levels of AST and ALT” value is listed as “elevated”. Also, the “cytotoxicity towards MC3T3-E1 cells” value in [4] was “weak cytotoxicity”. In addition, the “effect on ALP levels (osteoblast differentiation)” value in data set [5] was “relatively weak”.

In turn, `COc1c2occc2cc2ccc(=O)oc12` [8-Methoxypsoralen] showed an IC50 in data set [1] of 9450 ± 1380 nM.
